Shown are actives, neighbours in structure and some others; about 3.7% of the full set was active somewhere.
BB579 growth dn: reduces growth of yeast BB579 in restrictive medium; S. cerevisiae BB579 growth, OD615, 48 h; inhibition, % at 10 µM; 0.51% of 140,000 active; AID 804;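 active = inhibition above a set limit, 3 SD over the mean compound inhibition, cut at about 44% in these data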
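System: Saccharomyces cerevisiae DeaD strain BB579, replicative lifespan model yeast. Buffer or medium: restrictive glucose-based CSMM-D medium. Doses: one dose, 10 µM compound with 0.25% DMSO. Timing: 4 h preincubation and 48 h exposure at 30 °C. Detection: turbidity as optical density at 615 nm. Benchmarks: amphotericin B 10 µg/mL, positive.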
RAM inhibit: inhibitors of the yeast RAM network. inhibition, % at 50 µM. AID 868. S. cerevisiae dse1pr::URA3 reporter, 5-FOA growth OD615, 2 d; analog-sensitive cbk1-as2 kinase mutant strain. 1.8% of 190,000 active;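 active = inhibition above a set limit, 3 SD over mean compound inhibition, cut at about 8.4% in these data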;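 also: 0% = DMSO-only wells with no growth and 100% = 10 µM 1-NA-PP1 full growth; inhibition rescues growth on 5-FOA so higher OD means more RAM inhibition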
Insulin prom inh: TRM-6 insulin promoter activity inhibition | TRM-6 cells, insulin promoter-eGFP reporter, imaging; reporter expression induced with tamoxifen | inhibition, % at 2 µM | 0.9% of 130,000 active;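 active = inhibition above the mean plus 3 SD, with well images judged a real hit on visual review, cut at about 60% in these data, passing the limit was not always enough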
Efa HMGR inh: inhibitors of class II HMG-CoA reductase from Enterococcus faecalis. purified E. faecalis HMGR, NADPH absorbance 340 nm kinetic. inhibition, % at 10 µM. 0.41% of 190,000 active. AID 1066;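 active = inhibition above a set limit, the median over all tested compounds plus 3 SD, cut at about 9.5% in these data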;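 also: enzyme runs in reverse so mevalonate oxidation gives rising NADPH absorbance; 0% = complete reaction with DMSO and 100% = background rate lacking mevalonate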
Yeast lifespan up: extends the lifespan of yeast; S. cerevisiae growth with nicotinamide, OD615; deaD strain in restrictive glucose medium; inhibition of the nicotinamide effect, % at 10 µM; 0.68% of 130,000 active;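 active = inhibition above a set limit, placed 3 SD over the median of all compounds, cut at about 26% in these data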;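 also: 0% = nicotinamide-treated wells and 100% = cells grown without nicotinamide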
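Buffer or medium: CSMM-D glucose medium, restrictive; test system: modified budding yeast, DeaD strain; compound: single dose 10 µM compound, 0.25% DMSO; schedule: culture preincubation 4 h, compound exposure 48 h, both 30 °C; detection: optical density (absorbance) at 615 nm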
* hit, by the source's call.

Results for CCn1c(O)c(C2=c3ccccc3=NC2=O)c2cc(Br)ccc21 ?
RAM inhibit: 4; Efa HMGR inh: 1

What do the screens show for `COc1ccc(OC)c(-c2cc(C(=O)N3CCCc4ccccc43)no2)c1`?
BB579 growth dn: -41; RAM inhibit: 9.3*; Insulin prom inh: -20; Efa HMGR inh: -2; Yeast lifespan up: -2

How did Cc1ccc(C(=O)N2CCN(c3ccccn3)CC2)cc1[N+](=O)[O-] do in these assays?
RAM inhibit: 2; Efa HMGR inh: 10*

What do the screens show for `O=C(OCc1csc(-c2ccccc2)n1)c1ccccc1O`?
RAM inhibit: 1; Efa HMGR inh: 1

How did c1ccc(CSc2ncnc3c2cnn3Cc2ccccc2)cc1 do in these assays?
BB579 growth dn: 2; RAM inhibit: 1; Insulin prom inh: 28; Efa HMGR inh: -6; Yeast lifespan up: -10

What do the screens show for `CCC(CC)C(=O)c1c[nH]c(C(=O)NCc2cccs2)c1`?
RAM inhibit: 1; Insulin prom inh: -31; Efa HMGR inh: 11*

How did COc1ccc(N2Cc3cccc(C(=O)NC(C)CCc4ccco4)c3C2=O)cc1 (stereo not given) do in these assays?
BB579 growth dn: -81; RAM inhibit: 7; Efa HMGR inh: 1; Yeast lifespan up: -6

Results for COc1cc([N+](=O)[O-])ccc1NC(=O)CCCOc1cc(C)ccc1C ?
BB579 growth dn: -23; RAM inhibit: 9.9*; Efa HMGR inh: 3; Yeast lifespan up: -1

How did CCOC(=O)C1=C(C)N(c2ccc(C)c(C)c2)C(=O)/C1=C\c1ccco1 do in these assays?
BB579 growth dn: -19; RAM inhibit: 11*; Insulin prom inh: 38; Efa HMGR inh: -3; Yeast lifespan up: -10

Results for CCN1CCN(C(=O)C(C)Nc2ccc(OC)cc2OC)CC1 (stereo not given) ?
RAM inhibit: 3; Efa HMGR inh: 0

Results for CCCCCSc1nc(O)cc(=O)[nH]1 ?
BB579 growth dn: -19; RAM inhibit: 1; Insulin prom inh: 50; Efa HMGR inh: -1; Yeast lifespan up: 58*

What do the screens show for `C/C(=N\NC(=O)c1ccccc1)c1ccc(-n2ccnc2)cc1`?
BB579 growth dn: -8; RAM inhibit: 3; Insulin prom inh: 9; Efa HMGR inh: 2; Yeast lifespan up: 0

What do the screens show for `CCOC(=O)c1c(-c2ccc(C)s2)csc1NC(=O)c1cccs1`?
BB579 growth dn: -70; RAM inhibit: 6; Insulin prom inh: -27; Efa HMGR inh: 1; Yeast lifespan up: -8

Results for COC(=O)c1ccccc1NC(=O)C/C(C)=N/NC(=O)CC#N ?
RAM inhibit: 1; Insulin prom inh: 71*; Efa HMGR inh: -10

How did CN(CC(=O)Nc1ccc(Cl)c(Cl)c1)Cc1nnc(-c2ccc(F)cc2)o1 do in these assays?
RAM inhibit: -1; Efa HMGR inh: 0

Results for CCOC(=O)c1c(-c2cccs2)csc1NC(=O)CSc1ncn[nH]1 ?
BB579 growth dn: -61; RAM inhibit: 9.4*; Insulin prom inh: 47; Efa HMGR inh: -1; Yeast lifespan up: 0

What do the screens show for `CCN(CC)S(=O)(=O)c1cc(NS(=O)(=O)c2cccc(Cl)c2Cl)ccc1C`?
BB579 growth dn: -25; RAM inhibit: 10*; Insulin prom inh: 3; Efa HMGR inh: -1; Yeast lifespan up: 20

Results for Cc1snc(S(=O)(=O)/C(C#N)=N/Nc2cccc(C(F)(F)F)c2)c1C#N ?
BB579 growth dn: -42; RAM inhibit: 4; Insulin prom inh: 75*; Efa HMGR inh: -8; Yeast lifespan up: -15

Results for Cc1ccc(CCc2nnc(SCC(=O)Nc3cc(Cl)ccc3Cl)n2-c2ccccc2)o1 ?
BB579 growth dn: -26; RAM inhibit: 9.7*; Insulin prom inh: -10; Efa HMGR inh: 3; Yeast lifespan up: 2

What do the screens show for `N/C(Cc1ccc([N+](=O)[O-])cc1)=N\OC(=O)c1ccc(Br)o1`?
BB579 growth dn: -26; RAM inhibit: 1; Insulin prom inh: 71*; Efa HMGR inh: 1; Yeast lifespan up: 2

How did O=C(c1ccc(Cl)c([N+](=O)[O-])c1)N1CCN(c2ccccn2)CC1 do in these assays?
BB579 growth dn: -7; RAM inhibit: 1; Insulin prom inh: 40; Efa HMGR inh: -3; Yeast lifespan up: 6

Source: PubChem BioAssay
